NF-kB neuron act – compounds increasing NF-kB expression in human neuronal cells | NF-kB reporter expression; stronger effect = higher value | hit rate 1.6% among 190,000 | fold change at 12.5 µM; in the data active = fold change above about 3.3
APP 5'UTR act – activates APP 5'UTR luciferase reporter | activation, % at 2 µM | SH-SY5Y APP 5'UTR luciferase reporter, luminescence; zero percent = DMSO vehicle wells | hit rate 1% among 190,000 | AID 1276;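 active = activation above a set limit, based on mean plus 3 SD of controls, cut at about 140% in these data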
PPC-1+TRAIL kill – kills PPC-1 cancer cells in the presence of TRAIL | PPC-1 cells + TRAIL, ATPLite viability luminescence | cell killing (% activity), % at 4 µM or 5 µM | hit rate 0.41% among 220,000 | AID 1443;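 active = cell killing above 50% in the first pass at 4 µM, then a duplicate retest at 5 µM averaging 50% or more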;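 note: plate controls were cells with TRAIL plus DMSO for no effect and medium-only wells lacking cells for full effect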
TRAIL sens C8 – caspase-8 TRAIL sensitization; AID 624354; NB7+C8 cells + TRAIL, ATPlite viability luminescence; inhibition (viability loss, TRAIL sensitization), % at 10 µM; hit rate 1% among 360,000;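 active = compounds causing at least 50% loss of cell viability in the single-dose screen, relative to plate controls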
FLuc act counter – affects firefly luciferase, flagging false hits in luciferase stimulation screens; P08659; activation factor at 10 µM; ATPlite luciferase biochemical, luminescence, 10 min; 0 = ATP-free wells, 1 = DMSO control; 200,000 tested, under 10 active;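 active = luciferase activation factor, scaled between plate controls, of at least 2 with compound at 10 µM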
Target sequence (P08659 whole entry, looked up): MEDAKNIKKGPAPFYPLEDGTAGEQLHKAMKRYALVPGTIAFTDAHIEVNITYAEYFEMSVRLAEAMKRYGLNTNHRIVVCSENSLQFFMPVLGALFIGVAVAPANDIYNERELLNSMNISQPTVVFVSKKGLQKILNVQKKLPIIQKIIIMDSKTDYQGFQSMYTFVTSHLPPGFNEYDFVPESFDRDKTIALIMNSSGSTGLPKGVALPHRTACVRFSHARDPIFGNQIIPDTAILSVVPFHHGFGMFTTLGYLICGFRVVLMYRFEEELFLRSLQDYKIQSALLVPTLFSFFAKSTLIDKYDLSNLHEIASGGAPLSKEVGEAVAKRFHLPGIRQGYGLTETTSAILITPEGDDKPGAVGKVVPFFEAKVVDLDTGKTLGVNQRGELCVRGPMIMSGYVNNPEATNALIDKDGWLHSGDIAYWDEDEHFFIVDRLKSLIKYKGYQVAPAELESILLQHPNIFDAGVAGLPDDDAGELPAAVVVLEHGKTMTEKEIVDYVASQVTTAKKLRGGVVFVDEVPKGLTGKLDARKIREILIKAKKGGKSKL
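Assay system – cell-free luciferase reagent · Medium – PBS-based ATP solution · Dosing – test compounds dosed from 2 mM stocks in 100% DMSO · Timing – 10 min, room temperature · Technique – light output (luminescence) · Measure – luminescence gain marking luciferase activators · Controls – No-ATP low control, compound-free enzyme-plus-ATP high control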
FLuc inhib CS – Photinus pyralis luciferase inhibition counter-screen | inhibition, % at 10 µM | ATPLite firefly luciferase biochemical luminescence, 10 min | hit rate 1.5% among 200,000;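 active = inhibition above about 50% when tested at 10 µM, limit read from the data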
PPC-1 tox – PPC-1 cell cytotoxicity. shares compounds with PPC-1+TRAIL kill. PPC-1 viability, ATPlite luminescence, overnight. cytotoxicity, % at 5 µM. hit rate 50% among 1,200. AID 1447;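 active = reconfirmed compounds whose average cytotoxicity reaches 50% or more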;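 note: 0% = DMSO-treated cells and 100% = wells holding medium but no cells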
Numbers without * were called inactive; . = not tested or not shown. Hits are enriched below; roughly 2.2% of the tested compounds scored in any of these assays.

SMILES | NF-kB neuron act | APP 5'UTR act | PPC-1+TRAIL kill | TRAIL sens C8 | FLuc act counter | FLuc inhib CS | PPC-1 tox
Cc1ccc(C)c(NS(=O)(=O)c2cc(C(N)=O)ccc2C)c1 | 0.93 | 8 | 16 | 2 | 1.1 | -6 | -1
COc1ccc2c(c1)CCc1c(C(=O)NCc3ccco3)noc1-2 | 2.8 | 60 | 16 | 2 | 0.9 | 9 | 11
CCc1ccc(NC(=O)c2cnn3ccccc23)cc1 | 4* | 135 | 50 | 58* | 0.2 | 78* | 50*
CC(/C=N/NC(=O)c1cc(C(C)C)[nH]n1)=C\c1ccccc1 | 1.4 | 21 | 9 | 5 | 0.9 | 6 | .
O=C1C(=C(c2ccccc2)N2CCOCC2)Cc2ccccc21 | . | . | . | 14 | . | . | .
C=C1C2=C(C(=O)N1OC)[C@@H](O)[C@@](C)(O)[C@@H](CCCCC)O2 | . | . | . | -6 | . | . | .
O=C(Nc1ccccc1C(=O)N/N=C/c1ccncc1)c1ccccc1 | 1.3 | 16 | 80* | 89* | 0 | 96* | 82*
Cc1ccc(S(=O)(=O)N2CCN(c3nc(-c4cccs4)nc4ccccc34)CC2)cc1 | . | . | . | 0 | . | . | .
CC(C)C(=O)Nc1cccc(-c2nc3ccccc3c(=O)o2)c1 | 0.95 | -1 | 35 | 19 | 0.9 | 6 | .
N/C(=N\OC(=O)c1cc(Cl)ccc1Cl)c1ccccn1 | 3 | 172* | 55* | 63* | 0.3 | 75* | 58*
O=C(Nc1nc2c(Cl)cccc2s1)c1ccc(Br)o1 | 1.8 | 9 | 43 | 4 | 1 | 0 | .
CN(c1cccc(NC(=O)c2ccc(C(C)(C)C)cc2)c1)S(C)(=O)=O | 2 | 91 | 41 | 73* | 0.2 | 80* | 53*
COc1cc2ccc(C=O)cc2cc1OC | . | . | . | -9 | . | . | .
O=C1c2ccccc2C(c2nnnn2Cc2ccccc2)N1C1CC1 (stereo not given) | . | . | . | -5 | . | . | .
Fc1ccc(-c2cnn3c(-c4cccs4)ccnc23)cc1 | 6.7* | 220* | 59* | 68* | 0.2 | 83* | 53*
CC[C@@]1(O)C(=O)OCc2c1cc1n(c2=O)Cc2cc3c(N)cccc3nc2-1 | . | . | 32 | 15 | . | . | 32
Cc1cccc(C(=O)n2c(=S)nc3cc(C)ccn32)c1 | . | . | 78* | 82* | . | . | 79*
Cc1[nH]n(-c2ccccc2)c(=O)c1/C=N/Nc1nncc(-c2ccccc2)n1 | 0.95 | -82 | 63* | 58* | 0.1 | 85* | 58*
CCc1ccc(C(=O)Nc2nnn(CC)n2)cc1 | 3.7* | 100 | 63* | 66* | 0.1 | 87* | 57*
CCc1ccccc1N(CC(=O)Nc1cccc(N(C)S(C)(=O)=O)c1)S(C)(=O)=O | 1 | -1 | 9 | 1 | 1 | -4 | 18
C[C@@H](CO)NC(=O)c1ccc2c3n(nc2c1)-c1ccccc1CO3 | . | . | 89* | 91* | . | . | 91*
CCOC(=O)c1c(-c2ccccc2)c(C(C)=O)c(=O)n(C)c1C | 1 | 9 | -3 | 12 | 1.1 | -6 | .
Oc1ccc(Nc2nc(-c3ccc4ccccc4c3)cs2)cc1 | 2.8 | -2 | 28 | 19 | 0.8 | 22 | .
CS(=O)(=O)c1ccc(C(=O)Nc2ccc(N3CCOCC3)cc2)c(Cl)c1 | 1.3 | -11 | -11 | -9 | 1 | -4 | .
S=c1[nH]nc(-c2cc(-c3ccccc3)n[nH]2)n1/N=C/C=C/c1ccccc1 | . | . | 19 | -15 | . | . | .
SMILES | NF-kB neuron act | APP 5'UTR act | PPC-1+TRAIL kill | TRAIL sens C8 | FLuc act counter | FLuc inhib CS | PPC-1 tox
COc1cccc(/C=C/C(=O)c2c(O)cc(C)oc2=O)c1O | 2.9 | 11 | -18 | 11 | 1 | 5 | .
Cc1ccc(C(=O)Nc2nc(=O)n(C)s2)cc1 | 2 | . | 31 | 53* | 0.2 | 81* | 37
COc1cccc(CNC(=O)c2ccc(CS(=O)Cc3ccccc3Cl)o2)c1 (stereo not given) | . | . | . | -6 | . | . | .
COc1ccc(C(=O)O/N=C(\N)c2ccccc2)c(OC)c1 | 1.6 | 188* | 36 | 50 | 0.5 | 49 | 34
CCOc1ccc(C2C(C#N)=C(N)SC(N)=C2C#N)cc1OCC | 1.1 | . | 5 | 18 | 1.1 | -11 | 9
Cc1cccnc1C(NC(=O)C1CCN(Cc2ccc3ccccc3n2)CC1)c1ccc(Cl)cc1 (stereo not given) | . | . | . | 13 | . | . | .
COC(=O)[C@]12CCCCC=C1N(CCc1ccc(OC)c(OC)c1)C(=O)[C@H](CC(=O)NCCc1ccccc1OC)C2 | . | . | . | 2 | . | . | .
CCOC(=O)N1CCN(C(=O)c2nc3ccccc3s2)CC1 | 1.2 | 15 | 12 | 2 | 1 | 2 | -1
CCN(CC)CCCNC1=C(Cl)C(=O)c2ccccc2C1=O | 0.23 | -5 | 37 | 94* | 1 | -2 | 36
Oc1c(Cl)cc(CN2CCCCC2)c2cccnc12 | . | . | . | 35 | . | . | .
NC(=O)c1ccsc1NC(=O)c1cccs1 | . | 15 | . | 14 | . | . | .
O=C1CC(c2ccc3c(c2)OCO3)c2cc3c(cc2N1)OCCO3 (stereo not given) | 1.1 | -5 | 18 | -4 | 1 | -1 | 22
Nc1cccc(-c2nc3ccccc3s2)c1 | 5.9* | 130 | 36 | 51* | 0.2 | 76* | 39
CCc1nc2ccc(C(=O)Nc3cccc(OCC(=O)N(C)C)c3)cn2c1N(CCC(C)C)CCN(C)C | . | . | . | -6 | . | . | .
CC(C)CC(N)c1csc(Nc2cnccn2)n1 (stereo not given) | . | . | . | -3 | . | . | .
Cc1cc(-c2csc3nc[nH]c(=S)c23)cc(C)c1C | 0.67 | 7 | 15 | 60* | 1.1 | -8 | .
CC1C(=O)NN=C1C(=O)N/N=C\C(Br)=C\c1ccccc1 (stereo not given) | 3.1 | 127 | 78* | 74* | 0 | 95* | 79*
COc1ccc(C(=O)Nc2ccc3[nH]ccc3c2)cc1OC | . | . | . | 41 | . | . | .
C(=N\Nc1nc2ccccc2s1)/c1ccccn1 | . | . | 69* | . | . | . | 73*
CCOC(=O)[C@]12CCCC=C1N(Cc1ccc(Cl)cc1Cl)C(=O)[C@H](CC(=O)N1CCN(C(=O)C3CC3)CC1)C2 | . | . | . | 21 | . | . | .
O=C(Nc1ccc([N+](=O)[O-])cc1Cl)c1cccc([N+](=O)[O-])c1 | . | . | . | 7 | . | . | .
COC(=O)C1=C(C)N(CC(C)C)C(=O)C1 | 1.1 | -2 | 13 | 1 | 1 | 1 | 13
CN(C)S(=O)(=O)c1ccc(C(=O)NCCOc2ccccc2)cc1 | 2.8 | . | -15 | -11 | 1.1 | -8 | -2
CCN(CC)c1ccc(C2N(C(=O)N3CCOCC3)CCN2S(=O)(=O)c2ccc(C)cc2)cc1 (stereo not given) | 0.91 | -21 | 12 | -3 | 1.1 | -6 | 9
CC(=O)Oc1ccc(/C=C2/CCc3ccccc3C2=O)cc1 | . | . | 38 | 76* | . | . | 44
CCC(=O)NC(c1cccs1)c1ccc2cccnc2c1O (stereo not given) | . | -85 | 28 | 48 | 1 | 4 | 22
Cn1nc(C2CC2)cc1NC(=O)C1(C)CCN1C(=O)Cc1ccc(-c2ccccc2)cc1 (stereo not given) | . | . | . | 19 | . | . | .
Cc1cc(NC(=O)CSC2=Nc3ccccc3C3=NC(Cc4ccccc4)C(=O)N23)n[nH]1 (stereo not given) | 1.2 | -9 | -6 | -5 | 1 | -3 | -2
ClCc1ncc(-c2ccc(Cl)cc2)o1 | 0.99 | -21 | 18 | 1 | 1.1 | -7 | 17
